Source: paper PMC7145530 (Nucleic Acids Research, 2019)

B1: RAD51CΔ42–52 (protein)
chain: MRGKTFRFEMQRDLVSFPLSPAVRVKLVSAGFQTAEELLEVSKAEALETLQIIRRECLTNKPRYAGTSESHKKCTALELLEQEHTQGFIITFCSALDDILGGGVPLMKTTEICGAPGVGKTQLCMQLAVDVQIPECFGGVAGEAVFIDTEGSFMVDRVVDLATACIQHLQLIAEKHKGEEHRKALEDFTLDNILSHIYYFRCRDYTELLAQVYLLPDFLSEHSKVRLVIVDGIAFPFRHDLDDLSLRTRLLNGLAQQMISLANNHRLAVILTNQMTTKIDRNQALLVPALGESWGHAATIRLIFHWDRKQRLATLYKSPSQKECTVLFQIKPQGFRDTVVTSACSLQTEGSLSTRKRSRDPEEEL
modifications: left off: Gal4 activation domain, end not stated, kept

Assays:
[1] = test system: NCI-H23 cells; assay: Calcein-AM viability assay, NCI-H23; format: cell-based, human; settings: MMS 400 μM, 48 h; knockdown of RAD51C, ALKBH3, or both
Method in brief: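 NCI-H23 cells grown in DMEM with 10% FBS at 37°C and 5% CO₂. Stable shRNA knockdown made by electroporation and 1 μg/ml puromycin selection for 30 days; the control shRNA targets luciferase. After MMS, cells were stained 30 min at 37°C with 2 μM Calcein AM in PBS and imaged by inverted fluorescence microscope. Percent MMS-induced cytotoxicity was plotted.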

[2] = test system: NCI-H23 cells; assay: Cell survival assay; format: cell-based, human; settings: MTT, MMS 50–400 μM, 48 h
Method in brief: (§1)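 Stable shRNA-knockdown cells (luciferase shRNA as control) seeded at 5000 per well in triplicate. MMS (0, 50, 100, 200, 300, 400 μM) was given continuously for 48 h. Medium was then replaced with 0.5 mg/ml MTT for 4 h at 37°C in the dark, formazan solubilised and A570 read. Percent viability given as mean ± SD from four experiments.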

[3] = test system: MEFs, CHO and DT40 cell lines lacking RAD51C; cancer cells lacking ALKBH3; settings: cited from earlier work
[4] = test system: PC3 cells; assay: Immunofluorescence of 3meC, PC3; format: cell-based, human; settings: 48 h
Method in brief: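 Stable RAD51C and/or ALKBH3 shRNA-knockdown PC3 cells were grown on chamber slides with MMS, then fixed in 4% formaldehyde (15 min, RT). DNA was denatured in 1.5 M HCl for 30 min and neutralised with sodium borate pH 8.5. Cells were permeabilised (0.1% Triton X-100), blocked (1% BSA), stained with anti-3meC overnight at 4°C, then Alexa-594 secondary, with DAPI counterstain. Signal was quantified as mean ± SE of three independent assays by Student's t-test.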

[5] = test system: PC-3 cells; assay: Calcein-AM viability assay, PC-3; format: cell-based, human; settings: MMS 400 μM, 48 h; knockdown of RAD51C, ALKBH3, or both
Method in brief: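 PC-3 cells grown in Ham's F-12 GlutaMAX with 10% FBS at 37°C and 5% CO₂. Stable shRNA knockdown made by electroporation and 1 μg/ml puromycin selection for 30 days; the control shRNA targets luciferase. After MMS, cells were stained 30 min at 37°C with 2 μM Calcein AM in PBS and imaged by inverted fluorescence microscope. Percent MMS-induced cytotoxicity was plotted.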

[6] = test system: PC-3 cells; assay: Cell survival assay; format: cell-based, human; settings: MTT, MMS 50–400 μM, 48 h
Method in brief: as §1

[7] = target: T1, ALKBH3 (Homo sapiens, UniProt Q96Q83); assay: Demethylation assay by direct detection of formaldehyde; format: biochemical
T1 sequence (Q96Q83 1-286): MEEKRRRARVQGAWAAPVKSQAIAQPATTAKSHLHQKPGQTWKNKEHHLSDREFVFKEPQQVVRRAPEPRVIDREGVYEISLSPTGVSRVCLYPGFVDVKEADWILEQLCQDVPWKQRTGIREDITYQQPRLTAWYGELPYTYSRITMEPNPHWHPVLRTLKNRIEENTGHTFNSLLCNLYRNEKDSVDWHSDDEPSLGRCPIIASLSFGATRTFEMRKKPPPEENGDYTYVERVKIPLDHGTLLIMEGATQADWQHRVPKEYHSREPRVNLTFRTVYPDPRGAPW

[8] = test system: XRCC3; assay: Yeast two-hybrid with XRCC3; format: binding, human; settings: pGBKT7-RAD51C or pGBKT7-RAD51CΔ42-52
[9] = target: T1, ALKBH3; assay: Steady-state; format: biochemical
[10] = target: T1, ALKBH3; assay: Yeast two-hybrid with ALKBH3; format: binding; settings: strain pJ69-4A; growth on dropout plates and lacZ reporter
Method in brief: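 Full-length ALKBH2 or ALKBH3 fused to Gal4 binding domain (pGBKT7) was co-transformed with Gal4 activation domain (pACT2) fusions of RAD51, RAD51B, RAD51C, RAD51D, XRCC2 or XRCC3, or empty vectors. Transformants were selected on SD -Leu -Trp plates at 30°C for 2–3 days, then spotted on -His (triple) or -His -Ade (quadruple) dropout plates. lacZ was scored qualitatively by X-gal filter assay.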

[11] = test system: RAD51D; assay: Yeast two-hybrid with RAD51D; format: binding, human; settings: pGBKT7-RAD51C or pGBKT7-RAD51CΔ42-52
[12] = test system: RAD51; assay: Yeast two-hybrid with RAD51; format: binding, human; settings: pGBKT7-RAD51C or pGBKT7-RAD51CΔ42-52
[13] = test system: GST-ALKBH3; assay: GST pull-down of His-RAD51C constructs; format: binding, human; settings: 150 μg GST-ALKBH3, ∼100 μg His-protein, room temperature, 2 h; MNase
Method in brief: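 His-RAD51C, full-length or Δ42–52, was expressed in E. coli BL21-CodonPlus(DE3)-RIL (1 mM IPTG, 16°C, 18 h) and purified on Ni-NTA. It was incubated with GST-ALKBH3 bound to glutathione beads in 25 mM Tris pH 7.5, 1 mM CaCl₂ and 500 mM NaCl, with 10 U micrococcal nuclease. In competition runs, RAD51C 42–52 or 33–41 peptide was added at 50, 250 or 500 μM. Bound protein was detected by SDS-PAGE and anti-6xHis western blot.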

[14] = test system: mutant ALKBH3 (H191A, D193A and H257A); assay: Demethylation assay with mutant ALKBH3; format: biochemical, human; settings: mutant ALKBH3 0.2 μM, RAD51C 4.0 μM
[15] = target: T1, ALKBH3; assay: Demethylation assay by dot-blot analysis, 3′-tailed DNA; format: biochemical; settings: ALKBH3 0.4 μM, RAD51C or RAD51CΔ42–52 8 μM, 3′-tailed DNA 8 μM, anti-3meC antibody
[16] = test system: RAD51B; assay: Yeast two-hybrid with RAD51B; format: binding, human; settings: pGBKT7-RAD51C or pGBKT7-RAD51CΔ42-52
[17] = target: T1, ALKBH3; assay: Co-immunoprecipitation; format: binding; settings: for co-immunoprecipitation of endogenous ALKBH3: NCI-H23 and PC-3, Flag-HA-RAD51C constructs
[18] = test system: NCI-H23 cells; assay: Immunofluorescence of 3meC, NCI-H23; format: cell-based, human; settings: stable RAD51C knockdown NCI-H23, MMS 400 μM, 48 h; at least 50 cells counted
Method in brief: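 RNAi-resistant Flag-HA-RAD51C, wild-type or Δ42–52, was electroporated into stable RAD51C-knockdown cells 24 h before MMS. Cells were fixed in formaldehyde, denatured in HCl, then co-stained for anti-HA (recombinant protein) and anti-3meC, with DAPI. Images were taken by fluorescence microscopy and signals quantified.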

[19] = combined RAD51C and ALKBH3 knockdown
[20] = stable RAD51C and ALKBH3 knockdown
[21] = 3′-tailed DNA 0.6–9.6 μM, ALKBH3 0.2 μM, RAD51C or RAD51CΔ42–52 4 μM, FDH-coupled
[22] = HEK-293T, Flag-HA-RAD51C constructs and Myc-ALKBH3 co-expressed, anti-Flag

Molecule	yeast two-hybrid interaction with XRCC3 [8]	kcat/KM [9, 21]	yeast two-hybrid interaction with ALKBH3 [10]	yeast two-hybrid interaction with RAD51D [11]	yeast two-hybrid interaction with RAD51 [12]	pull-down by GST-ALKBH3 [13]	effect on 3meC level [15]	yeast two-hybrid interaction with RAD51B [16]	co-immunoprecipitation of ALKBH3 [17, 22]	co-immunoprecipitation of endogenous ALKBH3 ([17]; anti-Flag)	other results
COS(C)(=O)=O [MMS, methyl methanesulphonate]											MMS sensitivity (Calcein-AM) [1]: MMS sensitive; cell survival, combined knockdown [2, 19]: severe cell survival defect; cell proliferation [2, 20]: significantly affected; MMS sensitivity [3]: MMS sensitivity; 3meC accumulation in nucleus ([4]; MMS 400 μM, ALKBH3 knockdown): a number of cells showed 3meC accumulation in the nucleus; 3meC level, effect less than ALKBH3 knockdown ([4]; MMS 400 μM, RAD51C knockdown): ~50%; 3meC accumulation in nucleus ([4]; MMS 400 μM, combined RAD51C and ALKBH3 knockdown): 3meC accumulation in the nucleus in a manner epistatic with ALKBH3 knockdown; 3meC signal in nucleus ([4]; MMS 400 μM, control shRNA): no visible signal for 3meC were detected in the nucleus; MMS sensitivity (Calcein-AM) [5]: MMS sensitive; cell survival, combined knockdown [6, 19]: severe cell survival defect; cell proliferation [6, 20]: significantly affected
RAD51C: human RAD51 paralogue, recombinant or expressed (tag-less, His-tag or Flag-HA)	interacted strongly	2.6 min^-1μM^-1	robust interaction	weak interaction	weak interaction	could be pulled down by GST-ALKBH3	reduction in the levels of 3meC in 3′-tailed DNA was higher compared to the ALKBH3 alone	interacted strongly	ALKBH3 was immunoprecipitated with RAD51C	immunoprecipitated endogenous ALKBH3 in both the cell lines	effect of ATP exclusion or ATP-γ-S on RAD51C stimulation ([7]; ALKBH3 0.2 μM, RAD51C 4.0 μM): did not affect the results; formaldehyde release, RAD51C only ([7]; RAD51C without ALKBH3): did not result in any formaldehyde release; Km [9, 21]: 1.7 µM; Vmax ([9]; 3′-tailed DNA, RAD51C 4 μM with ALKBH3 0.2 μM): increased the Vmax for ALKBH3 reaction; effect on mutant ALKBH3 activity [14]: indistinguishable from the mutant ALKBH3 alone; co-immunoprecipitation of ALKBH3 ([17]; PC-3, endogenous proteins, anti-RAD51C antibody): ALKBH3 could indeed be immunoprecipitated with RAD51C
B1	interacted strongly	1.42 min^-1μM^-1	completely abolished	weak interaction	weak interaction	could not be pulled down by GST-ALKBH3	could not result in any significant reduction in the levels of 3meC compared to ALKBH3 alone	interacted strongly	not with RAD51CΔ42–52	significantly reduced amount of endogenous ALKBH3 was immunoprecipitated	3meC signal increase after mutant expression ([4]; stable RAD51C knockdown PC3, MMS 400 μM, at least 50 cells counted): at least 50%; 3meC signal increase after mutant expression [18]: at least 50%
